proKLK7 act: activators of human kallikrein-7 zymogen; P49862; purified proKLK7, EDANS-DABCYL substrate fluorescence; 100% is mature enzyme control, 0% vehicle; activation, % at 7 µM; actives 0.9% (n = 370,000); AID 652039;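 active = activation above the mean of all tested compounds plus 3 SD, computed per campaign excluding outliers beyond control limits, cut at about 13% in these data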
SKN-1 block: C. elegans SKN-1 inhibition; inhibition, % at 21.8 µM; actives 0.49% (n = 360,000); AID 624304; C. elegans VP596 Pgst-4::GFP/RFP ratio, acrylamide-induced, 24 h;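 active = interference check ratio from 0.5 to 1.5 plus GFP to RFP signal ratio inhibition reaching or exceeding a fixed threshold, cut at about 30% in these data, passing the limit was not always enough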
MT1-MMP act inh: inhibitors of human MT1-MMP activation; P50281; HT1080 RFP-PRO-GFP cells, GFP/RFP ratio fluorescence, overnight; percent of plate control window, DMSO zero; GFP/RFP ratio change, % at 20 µM; actives 0.061% (n = 360,000); AID 651647;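 active = GFP/RFP ratio change of at least 30% with cell ATP level not reduced by more than half and red fluorescence within 50% of control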
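Test system: HT1080 RFP-PRO-GFP cells; Benchmarks: DMSO and RFP-L50D-GFP cell wells; Timing: cells overnight before dosing, compound overnight, 37 °C, 5% CO2; Compound: one 20 µM compound dose with 1% DMSO; Read-out: GFP/RFP fluorescence ratio.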
Neddyl block: inhibitors of human cullin neddylation. P61081+Q13564. TR-FRET cullin neddylation, biochemical. calls only at 25 µM. actives 0.58% (n = 360,000); in the data active = inhibition above about 36%
Tn7 DDE FP: disrupts Tn7 cyclic peptide binding to fibrin D-Dimer-E complex. actives 0.13% (n = 370,000). FP displacement of FITC-Tn7 peptide from fibrin DD(E); 0% = median of compound wells per plate. inhibition, % at 8.3 µM;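 active = inhibition above the mean of compounds falling within the control limits plus 3 SD of them, cut at about 14% in these data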;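 also: 0% = plate median of compound wells and 100% = 10 µM Aha-Tn7 peptide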
Target sequence (P02675 whole entry, looked up): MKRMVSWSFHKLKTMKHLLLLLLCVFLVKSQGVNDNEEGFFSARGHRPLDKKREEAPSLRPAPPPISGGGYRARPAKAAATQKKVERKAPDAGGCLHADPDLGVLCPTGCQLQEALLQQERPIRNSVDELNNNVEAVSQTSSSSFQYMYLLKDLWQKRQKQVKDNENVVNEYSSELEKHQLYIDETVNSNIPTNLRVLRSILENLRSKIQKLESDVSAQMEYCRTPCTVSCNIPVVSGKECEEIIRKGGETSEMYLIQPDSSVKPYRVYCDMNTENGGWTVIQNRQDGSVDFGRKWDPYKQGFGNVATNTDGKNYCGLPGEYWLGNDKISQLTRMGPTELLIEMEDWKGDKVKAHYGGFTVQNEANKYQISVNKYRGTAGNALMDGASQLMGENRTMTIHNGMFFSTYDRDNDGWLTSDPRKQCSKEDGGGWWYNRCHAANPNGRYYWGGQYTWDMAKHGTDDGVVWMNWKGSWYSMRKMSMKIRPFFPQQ
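Assay system: Human clot-derived fibrin DD(E) complex | Buffer or medium: Tris/NaCl/CaCl2 buffer, pH 7.8 | Repeats: One replicate per compound | Benchmarks: Aha-Tn7 high control | Measure: % inhibition scaled between sample-field median and high-control FP | Schedule: 10 min plus 3 h, room temperature | Signal: Fluorescence polarization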
Tn6 DDE FP: disrupts Tn6 cyclic peptide binding to fibrin D-Dimer-E complex; Fibrin DD(E) TRITC-Tn6 fluorescence polarization displacement; inhibition, % at 8.3 µM; actives 0.21% (n = 370,000);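 active = inhibition above a per-campaign cutoff: mean of compounds within control limits plus 3 SD, cut at about 15% in these data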;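 also: 0% = median of all compound wells on the plate and 100% = blocking peptide control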
DDE Tn6 FP ctr: counter-screen hit for Tn6 peptide-fibrin DD(E) binding disruption. inhibition, % at 8.3 µM. actives 2% (n = 680). shares compounds with Tn6 DDE FP. TRITC-Tn6 fluorescence polarization displacement; 0% = median of compound wells, not DMSO;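 active = inhibition above the mean of test compounds lying between the control limits plus 3 SD of those, cut at about 14% in these data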;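 also: 0% = median of compound wells and 100% = wells with Aha-Tn7 blocking peptide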
Tn6 DDE conf: DD(E)-Tn6 binding inhibition, FP confirmation; shares compounds with Tn6 DDE FP; FP displacement of TRITC-Tn6 peptide from DD(E); 0% = per-plate median of test wells; inhibition, % at 8.3 µM; actives 10% (n = 680); AID 720631;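 active = inhibition above the mean of compounds lying within the control limits plus 3 SD, cut at about 16% in these data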;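 also: 100% = high control wells holding a competing inhibitor peptide at 10 µM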
An asterisk follows results filed as active. Only some compounds are listed: those with a hit (about 2.2% of all), similar ones and a draw of the others.

O=C(O)c1ccc(S(=O)(=O)c2ccc3c(c2)C(=O)N(c2ccc(O)cc2)C3=O)cc1 was read as proKLK7 act 1, SKN-1 block -13, MT1-MMP act inh 5, Neddyl block inactive, Tn7 DDE FP 0, Tn6 DDE FP 48*, DDE Tn6 FP ctr 2 and Tn6 DDE conf 1.
`Cc1nn(C)c(C)c1N1C(=O)c2cccc3c(N)ccc(c23)C1=O` gave proKLK7 act 2, SKN-1 block -80, MT1-MMP act inh -318, Neddyl block inactive, Tn7 DDE FP 5, Tn6 DDE FP 19*, DDE Tn6 FP ctr 12 and Tn6 DDE conf 3.
Screening Cc1ccc(Nc2nc(-c3cccnc3)nc3ccccc23)cc1 returned proKLK7 act -1, SKN-1 block 30, MT1-MMP act inh -7, Tn7 DDE FP 1 and Tn6 DDE FP -5.
Cc1cccc(C)c1NC(=O)CN(C)C(=O)CC1CC2CCC1C2 (stereo not drawn) was read as proKLK7 act 0, SKN-1 block 10, MT1-MMP act inh 4, Neddyl block inactive, Tn7 DDE FP 2 and Tn6 DDE FP 9.
`Cc1cc2cc(CNC(=O)c3ccc(S(=O)(=O)N4CCCCC4)cc3)ccc2[nH]1` gave proKLK7 act 1, SKN-1 block 17, MT1-MMP act inh 5, Neddyl block inactive, Tn7 DDE FP -10, Tn6 DDE FP 18*, DDE Tn6 FP ctr 5 and Tn6 DDE conf -5.
O=C(Nc1ccc(Cl)cc1)c1csc(-c2ccccc2)n1 was read as proKLK7 act -1, SKN-1 block 9, MT1-MMP act inh 6, Neddyl block inactive, Tn7 DDE FP 6, Tn6 DDE FP 28*, DDE Tn6 FP ctr 10 and Tn6 DDE conf 26*.
For C[C@@H]1CC=C[C@@H]2[C@H]1C(=O)N(Cc1ccccc1)[C@H]2c1ccccc1Br the results were proKLK7 act 1, SKN-1 block 3, MT1-MMP act inh -4, Neddyl block inactive, Tn7 DDE FP -5 and Tn6 DDE FP -7.
Cc1ccc(NC(=O)COC(=O)C2=COCCO2)cc1 was read as proKLK7 act 0, SKN-1 block 3, MT1-MMP act inh 8, Neddyl block inactive, Tn7 DDE FP -4 and Tn6 DDE FP 10.
Screening COc1ccc(OC)c(NS(=O)(=O)c2ccc(NC(C)=O)cc2)c1 returned proKLK7 act 0, SKN-1 block 8, MT1-MMP act inh 3, Neddyl block inactive, Tn7 DDE FP 8, Tn6 DDE FP 16*, DDE Tn6 FP ctr 10 and Tn6 DDE conf 6.
For CN(C)CCNC(=O)C1Cc2c(-c3ccccc3Oc3ccccc3)ccnc2O1 (stereo not drawn) the results were proKLK7 act 0, SKN-1 block -4, MT1-MMP act inh 2, Neddyl block inactive, Tn7 DDE FP -4 and Tn6 DDE FP 11.
Screening COc1ccc(C(=O)NC2CCCCCC2)cc1S(=O)(=O)Nc1ccc(Br)cc1 returned proKLK7 act 1, SKN-1 block -35, MT1-MMP act inh 4, Neddyl block inactive, Tn7 DDE FP -4 and Tn6 DDE FP 1.
`O=C1CCCC/C1=C\Nc1ccc(O)cc1` gave proKLK7 act 0, SKN-1 block 8, MT1-MMP act inh 7, Neddyl block inactive, Tn7 DDE FP 5, Tn6 DDE FP 27*, DDE Tn6 FP ctr 4 and Tn6 DDE conf 0.
COC(=O)c1sccc1NC(=S)Nc1ccc(F)cc1F was read as proKLK7 act 0, SKN-1 block 0, MT1-MMP act inh -3, Neddyl block inactive, Tn7 DDE FP -2 and Tn6 DDE FP 5.

High-throughput results (PubChem BioAssay)
